Calls of active or inactive are those of the source. No cut-off for these calls is given here.
Legend:
[1] = tested on: HT-29; assay: Cytotoxicity against human HT-29 cells after 72 hrs by MTT assay; format: functional, cell-based; details: HT-29, 72 h
Procedure, shortened: (§1)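 Cells grown in MEM with 10% FBS; about 4×10^3 cells per well, preincubated 24 h at 37 °C in 5% CO₂, then exposed to compounds for 72 h. MTT at a […] added for 4 h at 37 °C. Formazan dissolved in DMSO; absorbance read at 492 nm against 630 nm reference. Three runs per line; IC50 reported as mean ± SD.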

[2] = tested on: NCI-H460; assay: Cytotoxicity against human NCI-H460 cells after 72 hrs by MTT assay; format: functional, cell-based; details: NCI-H460, 72 h; procedure, shortened: as §1
[3] = tested on: A549; assay: Cytotoxicity against human A549 cells after 72 hrs by MTT assay; format: functional, cell-based; details: A549, 72 h; procedure, shortened: as §1
[4] = tested on: MKN-45; assay: Cytotoxicity against human MKN45 cells after 72 hrs by MTT assay; format: functional, cell-based; details: MKN-45, 72 h; procedure, shortened: as §1
[5] = tested on: SMMC-7721; assay: Cytotoxicity against human SMMC7721 cells after 72 hrs by MTT assay; format: functional, cell-based; details: SMMC-7721, 72 h; procedure, shortened: as §1
[6] = species: Homo sapiens; assay: Inhibition of colchicine binding to tubulin (unknown origin) up to 15 uM pretreated for 1 hr followed by colchicine addition by spectrofluorometric method
Procedure, shortened: (§2)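 Tubulin preincubated 1 h at 37 °C with test agent (0, 1.6, 5, 15 μM), then colchicine added to a final 5 μM. Fluorescence read at excitation 365 nm and emission 435 nm, with buffer blank subtracted. Value is F/F0 × 100%, where F0 is fluorescence of the colchicine–tubulin complex without competitor.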

[7] = tested on: HT-29; assay: Potency index, ratio of CA-4 IC50 to test compound IC50 for human HT-29 cells; format: functional
[8] = species: Homo sapiens; assay: Inhibition of tubulin polymerization in human HT-29 cells assessed as abnormal microtubule network formation at 88 nM after 24 hrs by DAPI staining based immunofluorescence microscopic analysis; format: cell-based
Procedure, shortened: (§3)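 HT-29 seeded at 1×10^4 per well, grown 24 h, then treated 24 h; controls received medium. Fixed in 4% formaldehyde/PBS (30 min, −20 °C), permeabilized with 0.2% Triton X-100, and blocked with 5% BSA. Stained with anti-α-tubulin (1:100, overnight, 4 °C), then FITC anti-mouse secondary (1:100, 2 h, 37 °C). DAPI counterstain; imaged by fluorescence microscopy.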

[9] = species: Homo sapiens; assay: Inhibition of tubulin polymerization in human HT-29 cells assessed as microtubule disruption by measuring scattered short microtubule fragment in cytoplasm at 88 nM after 24 hrs by DAPI staining based immunofluorescence microscopic analysis; format: cell-based; procedure, shortened: as §3
[10] = tested on: HT-29; assay: Potency index, ratio of crolibulin IC50 to test compound IC50 for human HT-29 cells; format: functional
[11] = species: Homo sapiens; assay: Inhibition of colchicine binding to tubulin (unknown origin) pretreated for 1 hr followed by colchicine addition by spectrofluorometric method; procedure, shortened: as §2
[12] = species: Homo sapiens; assay: Inhibition of tubulin polymerization in human HT-29 cells assessed as abnormal microtubule network formation at 20 nM after 24 hrs by DAPI staining based immunofluorescence microscopic analysis; format: cell-based; procedure, shortened: as §3
[13] = species: Homo sapiens; assay: Inhibition of tubulin polymerization in human HT-29 cells assessed as microtubule disruption by measuring scattered short microtubule fragment in cytoplasm at 20 nM after 24 hrs by DAPI staining based immunofluorescence microscopic analysis; format: cell-based; procedure, shortened: as §3

| inhibition [11] | SMILES | IC50 [1] [nM] | IC50 [2] [nM] | IC50 [3] [nM] | IC50 [4] [nM] | IC50 [5] [nM] | inhibition [6] | Ratio IC50 [7] | inhibition [8] | inhibition [9] | Ratio IC50 [10] | inhibition [12] | inhibition [13] |
| --- | --- | --- | --- | --- | --- | --- | --- | --- | --- | --- | --- | --- | --- |
|  | COc1ccc(-c2cc(-c3ccc(F)cc3)n3c(CN4CCOCC4)cnc3c2C#N)c(OC)c1OC | 1030 | 9750 | 3560 | 10500 | 4030 |  |  |  |  |  |  |  |
|  | CC(=O)O[C@H]1C(=O)[C@@]2(C)[C@H]([C@H](OC(=O)c3ccccc3)[C@]3(O)C[C@H](OC(=O)[C@H](O)[C@@H](NC(=O)c4ccccc4)c4ccccc4)C(C)=C1C3(C)C)[C@]1(OC(C)=O)CO[C@@H]1C[C@@H]2O |  |  |  |  |  | inactive |  |  |  |  |  |  |
|  | CCN(CC)Cc1cnc2c(C#N)c(-c3cc(OC)c(OC)c(OC)c3)cc(-c3ccc(F)cc3F)n12 | 3510 | 760 | > 100000 | 40600 | > 100000 |  |  |  |  |  |  |  |
|  | COc1ccc(-c2cc(-c3ccc(F)cc3)n3c(CN4CCCC4)cnc3c2C#N)c(OC)c1OC | 1950 | 15600 | 1330 | 5840 | 5120 |  |  |  |  |  |  |  |
|  | N#Cc1c(-c2ccc(F)cc2Cl)cc(-c2c[nH]c3ccccc23)n2cc(CNC3CCCCC3)nc12 | 20 | 80 | 2530 | 3680 | 4880 |  |  |  |  |  |  |  |
|  | COc1ccc(-c2cc(-c3ccc(F)cc3)n3c(CN(C)C)cnc3c2C#N)c(OC)c1OC | 800 | 9330 | 670 | 6990 | 3020 |  |  |  |  |  |  |  |
|  | CCN(CC)Cc1cnc2c(C#N)c(-c3ccc(OC)c(OC)c3OC)cc(-c3ccc(F)cc3F)n12 | 210 | 60 | 1040 | 6790 | 1310 |  |  |  |  |  |  |  |
|  | CCNCc1cnc2c(C#N)c(-c3ccc(OC)c(OC)c3OC)cc(-c3ccc(F)cc3)n12 | 910 | 4540 | 3240 | 7880 | 6020 |  |  |  |  |  |  |  |
|  | COc1ccc(-c2cc(-c3ccc(F)cc3F)n3c(CN4CCCC4)cnc3c2C#N)c(OC)c1OC | 1340 | 60 | 800 | 7260 | 2380 |  |  |  |  |  |  |  |
|  | CNCc1cnc2c(C#N)c(-c3ccc(OC)c(OC)c3OC)cc(-c3ccc(F)cc3)n12 | 830 | 1880 | 710 | 3040 | 4420 |  |  |  |  |  |  |  |
|  | CCNCc1cn2c(-c3c[nH]c4ccccc34)cc(-c3ccc(F)cc3F)c(C#N)c2n1 | 50 | 150 | 920 | 2770 | 6120 |  |  |  |  |  |  |  |
|  | CC1CCN(Cc2cn3c(-c4c[nH]c5ccccc45)cc(-c4ccc(F)cc4F)c(C#N)c3n2)CC1 | 10 | 200 | 3640 | 2620 | 3550 |  |  |  |  |  |  |  |
|  | N#Cc1c(-c2ccc(F)cc2F)cc(-c2c[nH]c3ccccc23)n2cc(CN3CCOCC3)nc12 | 2700 | 190 | 3330 | 7860 | 12800 |  |  |  |  |  |  |  |
| Dose-dependent effect | N#Cc1c(-c2ccc(F)cc2F)cc(-c2c[nH]c3ccccc23)n2cc(CNC3CCCCC3)nc12 | 10 | 40 | 540 | 2400 | 5600 |  | 5 | Active | Active | 52 |  |  |
|  | N#Cc1c(-c2ccc(F)cc2F)cc(-c2c[nH]c3ccccc23)n2cc(CN3CCCC3)nc12 | 40 | 50 | 1030 | 480 | 5040 |  |  |  |  |  |  |  |
|  | CN1CCN(Cc2cn3c(-c4c[nH]c5ccccc45)cc(-c4ccc(F)cc4F)c(C#N)c3n2)CC1 | 110 | 170 | 920 | 2710 | 3820 |  |  |  |  |  |  |  |
|  | COc1ccc(-c2cc(-c3ccc(F)cc3F)n3c(CN4CCC(C)CC4)cnc3c2C#N)c(OC)c1OC | 140 | 60 | 1460 | 1680 | 3480 |  |  |  |  |  |  |  |

| inhibition [11] | SMILES | IC50 [1] [nM] | IC50 [2] [nM] | IC50 [3] [nM] | IC50 [4] [nM] | IC50 [5] [nM] | inhibition [6] | Ratio IC50 [7] | inhibition [8] | inhibition [9] | Ratio IC50 [10] | inhibition [12] | inhibition [13] |
| --- | --- | --- | --- | --- | --- | --- | --- | --- | --- | --- | --- | --- | --- |
|  | CNCc1cnc2c(C#N)c(-c3ccc(OC)c(OC)c3OC)cc(-c3ccc(F)cc3F)n12 | 70 | 20 | 130 | 2700 | 1170 |  |  |  |  |  |  |  |
|  | COc1ccc(-c2cc(-c3ccc(F)cc3F)n3c(CN4CCOCC4)cnc3c2C#N)c(OC)c1OC | 470 | 80 | 1150 | 2380 | 3200 |  |  |  |  |  |  |  |
|  | CN(C)Cc1cn2c(-c3c[nH]c4ccccc34)cc(-c3ccc(F)cc3F)c(C#N)c2n1 | 60 | 190 | 1120 | 1340 | 5300 |  |  |  |  |  |  |  |
|  | COc1cc(-c2cc(-c3ccc(F)cc3F)n3c(CN4CCCC4)cnc3c2C#N)cc(OC)c1OC | 700 | 130 | 1200 | 11600 | 2930 |  |  |  |  |  |  |  |
|  | CN1CCN(Cc2cn3c(-c4c[nH]c5ccccc45)cc(-c4ccc(F)cc4Cl)c(C#N)c3n2)CC1 | 140 | 220 | 1550 | 3620 | 7120 |  |  |  |  |  |  |  |
|  | CNCc1cn2c(-c3c[nH]c4ccccc34)cc(-c3ccc(F)cc3F)c(C#N)c2n1 | 160 | 200 | 8900 | 18200 | 16200 |  |  |  |  |  |  |  |
|  | CNCc1cn2c(-c3c[nH]c4ccccc34)cc(-c3ccc(F)cc3Cl)c(C#N)c2n1 | 120 | 250 | 1040 | 2440 | 5660 |  |  |  |  |  |  |  |
|  | N#Cc1c(-c2ccc(F)cc2F)cc(-c2c[nH]c3ccccc23)n2cc(CNC3CC3)nc12 | 40 | 280 | 9660 | 3680 | 6800 |  |  |  |  |  |  |  |
|  | COc1cc(-c2cc(-c3ccc(F)cc3F)n3c(CN(C)C)cnc3c2C#N)cc(OC)c1OC | 360 | 670 | 31000 | 14000 | 62500 |  |  |  |  |  |  |  |
|  | COc1ccc(-c2cc(-c3ccc(F)cc3F)n3c(CN(C)C)cnc3c2C#N)c(OC)c1OC | 230 | 200 | 1980 | 9080 | 6480 |  |  |  |  |  |  |  |
|  | CCN(CC)Cc1cn2c(-c3c[nH]c4ccccc34)cc(-c3ccc(F)cc3F)c(C#N)c2n1 | 20 | 110 | 80 | 3220 | 1920 |  |  |  |  |  |  |  |
|  | COc1ccc(-c2cc(-c3ccc(F)cc3)n3c(CN4CCN(C)CC4)cnc3c2C#N)c(OC)c1OC | 2040 | 3890 | 12400 | 5480 | 24600 |  |  |  |  |  |  |  |
|  | CCN(CC)Cc1cnc2c(C#N)c(-c3ccc(OC)c(OC)c3OC)cc(-c3ccc(F)cc3)n12 | 3010 | 3080 | 1970 | 23400 | 6910 |  |  |  |  |  |  |  |
|  | COc1ccc(/C=C\c2cc(OC)c(OC)c(OC)c2)cc1O [COMBRETASTATIN A4] | 50 | 80 | 430 | 110 | 1920 | Active |  |  |  |  | Active | Active |
|  | CC(C)NCc1cn2c(-c3c[nH]c4ccccc34)cc(-c3ccc(F)cc3F)c(C#N)c2n1 | 80 | 180 | 1920 | 3340 | 6540 |  |  |  |  |  |  |  |
|  | CCNCc1cnc2c(C#N)c(-c3ccc(OC)c(OC)c3OC)cc(-c3ccc(F)cc3F)n12 | 90 | 30 | 170 | 3520 | 1320 |  |  |  |  |  |  |  |
